High-throughput results deposited in PubChem by several laboratories.
hiPSC survival = increases survival of single human iPS cells. AID 602274. survival enhancement, % at 20 µM. 0.044% of 360,000 active. hiPSC single-cell survival, ATPlite luminescence; 100% = ROCK inhibitor wells, 0% = DMSO; in the data active = survival enhancement above about 18%;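 note: cells exposed to compounds for 16 hours before the ATP read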
ABCB6 inh 2 = inhibitors of human ABC transporter ABCB6; Q9NP58; K562-ABCB6 porphyrin accumulation, flow cytometry, 1 h; hits give low values; fluorescence ratio to DMSO, % at 10 µM; 0.19% of 360,000 active; AID 602162;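 active = fluorescence ratio to DMSO below 75%, the collection mean minus 3 SD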;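 note: signal is porphyrin accumulated inside mitochondria; 100% equals median channel fluorescence of DMSO control wells; lower ratio means ABCB6 inhibition with less porphyrin fluorescence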
Target sequence (Q9NP58 whole entry, looked up): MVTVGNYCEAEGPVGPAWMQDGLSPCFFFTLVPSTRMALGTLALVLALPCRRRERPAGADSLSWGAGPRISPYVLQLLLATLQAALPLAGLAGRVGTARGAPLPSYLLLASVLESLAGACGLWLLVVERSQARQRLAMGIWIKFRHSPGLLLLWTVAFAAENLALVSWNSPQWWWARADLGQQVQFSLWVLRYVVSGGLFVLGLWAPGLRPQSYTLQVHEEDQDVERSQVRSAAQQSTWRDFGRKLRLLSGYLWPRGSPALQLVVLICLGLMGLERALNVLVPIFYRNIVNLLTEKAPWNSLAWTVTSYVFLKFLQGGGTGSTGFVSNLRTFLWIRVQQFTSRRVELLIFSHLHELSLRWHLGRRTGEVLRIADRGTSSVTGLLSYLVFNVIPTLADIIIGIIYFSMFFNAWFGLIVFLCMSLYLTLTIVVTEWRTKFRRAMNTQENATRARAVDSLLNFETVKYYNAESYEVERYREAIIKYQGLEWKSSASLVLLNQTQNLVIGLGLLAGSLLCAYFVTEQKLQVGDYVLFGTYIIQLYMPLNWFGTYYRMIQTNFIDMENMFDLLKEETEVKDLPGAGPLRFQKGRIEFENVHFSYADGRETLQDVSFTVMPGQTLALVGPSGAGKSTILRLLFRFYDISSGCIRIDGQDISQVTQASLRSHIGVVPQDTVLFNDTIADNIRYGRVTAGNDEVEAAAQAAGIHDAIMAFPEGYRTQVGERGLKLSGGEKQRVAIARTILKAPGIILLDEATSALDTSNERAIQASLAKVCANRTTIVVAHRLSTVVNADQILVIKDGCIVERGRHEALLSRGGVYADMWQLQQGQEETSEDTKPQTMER
Tb MetRS inh = Trypanosoma brucei MetRS inhibition; purified T. brucei MetRS, ATP depletion, Kinase-Glo luminescence; inhibition, % at 11.9 µM; 0.4% of 360,000 active; AID 624268;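 active = inhibition above a per-plate cutoff of the control wells' mean inhibition plus 3 SD, cut at about 5.5% in these data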;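 note: 0% = DMSO wells median and 100% = median of wells with control inhibitor compound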
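Assay system: T. brucei methionyl-tRNA synthetase, purified | Medium: HEPES buffer with MgCl2, KCl, DTT, spermine, BSA, pyrophosphatase | Compound: 11.9 µM single point | Incubation: 15 min enzyme-compound preincubation, 2 h reaction, 10 min detection, 25 °C | Measured by: Kinase-Glo luciferase luminescence reporting remaining unconsumed ATP | Measure: % inhibition normalized to control-well medians | Replication: Singlicate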
Granule exo inh = lytic granule exocytosis inhibition; TALL-104 LAMP-1 surface exposure, flow cytometry; cells stimulated with thapsigargin and PMA; 0.66% of 360,000 active; inhibition, % at 10 µM;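 active = inhibition above about 55%, limit read from the data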
MC4R ag barr = agonists of human melanocortin 4 receptor (MC4R) beta-arrestin | U2OS MC4R beta-arrestin complementation, luminescence; percent of melanotan II response, DMSO zero | activation, % at 8.9 µM | 0.98% of 360,000 active;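 active = activation above a per-plate cutoff, the mean activation of sample wells on that plate plus 3 SD, cut at about 8% in these data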
MC4R antagonist = blocks human MC4R cAMP signaling; MC4R-expressing cells, MTII-stimulated cAMP, LANCE TR-FRET; inhibition, % at 6.5 µM; 0.48% of 360,000 active;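 active = inhibition above its plate's cutoff, the mean of tested wells on that plate plus 3 SD, cut at about 29% in these data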;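 note: 0% = Melanotan II alone and 100% = Melanotan II plus saturating MCL0020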
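Assay system: U2OS-MC4R stable cell line; Also added: Melanotan II; Technique: Eu-cAMP/anti-cAMP TR-FRET, emission 671 nm; Times: 30-min compound, 1-h challenge, 1-h detection, room temperature.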
MC4R barr ag = human MC4R beta-arrestin agonism confirmation; shares compounds with MC4R ag barr; U2OS MC4R beta-arrestin recruitment, luminescence; scaled DMSO 0%, Melanotan II 100%; activation, % at 8.9 µM; 31% of 2,400 active; AID 602192;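 active = mean activation across replicates above the hit cutoff set in the earlier primary screen, cut at about 8% in these data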
MOR-DOR barr ag = counter-screen for MC4R agonists: agonists of mu-delta opioid heterodimer | activation, % at 9.2 µM | 5.8% of 2,400 active | shares compounds with MC4R ag barr | AID 602194 | U2OS PathHunter beta-arrestin, beta-gal luminescence; percent of deltorphin B response, DMSO zero;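 active = mean activation across replicates exceeds the hit threshold derived in the earlier primary screen, cut at about 18% in these data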;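 note: 100% = deltorphin B at 0.9 µM final and 0% = DMSO alone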
* hit, by the source's call. An excerpt weighted towards active compounds, which were near 2.6% of everything screened.

Results for CCOc1ccc(N(CC(=O)N/N=C/c2ccc(OC(C)C)cc2)S(C)(=O)=O)cc1 ?
hiPSC survival: -2; ABCB6 inh 2: 97; Tb MetRS inh: 0; Granule exo inh: 0; MC4R ag barr: 0; MC4R antagonist: 3

How did Cc1ccc(NC(=O)NNC(=O)c2cc3ccccc3cc2O)cc1 do in these assays?
hiPSC survival: 0; ABCB6 inh 2: 99; Tb MetRS inh: 0; Granule exo inh: 1; MC4R ag barr: 13*; MC4R antagonist: 2; MC4R barr ag: 15*; MOR-DOR barr ag: 6

What do the screens show for `CCOCCCN(Cc1ccco1)C(=O)c1cc2c(=O)[nH]c3ccc(C)cc3c2s1`?
hiPSC survival: 1; ABCB6 inh 2: 102; Tb MetRS inh: 0; Granule exo inh: 0; MC4R ag barr: 11*; MC4R antagonist: 3; MC4R barr ag: 18*; MOR-DOR barr ag: 8

How did Cc1cc(C(=O)NCc2ccc(F)cc2)n(-c2ccccc2)n1 do in these assays?
hiPSC survival: 2; ABCB6 inh 2: 97; Tb MetRS inh: -1; Granule exo inh: -1; MC4R ag barr: 1; MC4R antagonist: 14

Results for S=c1[nH]nc(COc2ccccc2)n1/N=C/c1c(Cl)cccc1Cl ?
hiPSC survival: 1; ABCB6 inh 2: 102; Tb MetRS inh: -1; Granule exo inh: -4; MC4R ag barr: 11*; MC4R antagonist: 6; MC4R barr ag: 2; MOR-DOR barr ag: 4

How did COC1=C(Nc2ccccc2OC)C(=O)c2ccccc2C1=O do in these assays?
hiPSC survival: 0; ABCB6 inh 2: 93; Tb MetRS inh: -1; Granule exo inh: -1; MC4R ag barr: 1; MC4R antagonist: -2

How did CCOC(=O)c1ccc(Nc2nc(-c3cccnc3)nc3ccccc23)cc1 do in these assays?
hiPSC survival: -1; ABCB6 inh 2: 92; Tb MetRS inh: -1; Granule exo inh: 10; MC4R ag barr: 57*; MC4R antagonist: 11; MC4R barr ag: 0; MOR-DOR barr ag: 7

How did FC(F)(F)c1cccc(NC(=S)NC(c2ccccc2)c2ccccc2)c1 do in these assays?
hiPSC survival: 0; ABCB6 inh 2: 96; Tb MetRS inh: -1; Granule exo inh: 6; MC4R ag barr: 10*; MC4R antagonist: 10; MC4R barr ag: 6; MOR-DOR barr ag: 10

Results for COc1ccc(-c2ccc(C#N)c(SCC(=O)NCCc3ccccc3)n2)cc1OC ?
hiPSC survival: -2; ABCB6 inh 2: 97; Tb MetRS inh: 3; Granule exo inh: 2; MC4R ag barr: 12*; MC4R antagonist: 19; MC4R barr ag: 4; MOR-DOR barr ag: 6

Results for CCSc1ncc(Cl)c(C(=O)Nc2ccccc2OC)n1 ?
hiPSC survival: 0; ABCB6 inh 2: 91; Tb MetRS inh: 0; Granule exo inh: -4; MC4R ag barr: 1; MC4R antagonist: -2

Results for O=C(Nc1c(Cl)cccc1Cl)c1ccc(-c2ccccc2)cc1 ?
hiPSC survival: 0; ABCB6 inh 2: 99; Tb MetRS inh: -1; Granule exo inh: 2; MC4R ag barr: 21*; MC4R antagonist: -1; MC4R barr ag: -1; MOR-DOR barr ag: 11

What do the screens show for `O=C1c2ccccc2NC(c2ccccc2O)N1c1ccc(F)cc1` (stereo unspecified)?
hiPSC survival: -1; ABCB6 inh 2: 97; Tb MetRS inh: 0; Granule exo inh: 2; MC4R ag barr: 0; MC4R antagonist: 5

Results for CCc1c(C(=O)Nc2cc(C)ccc2OC)[nH]c(C)c1C(C)=O ?
hiPSC survival: 0; ABCB6 inh 2: 94; Tb MetRS inh: 0; Granule exo inh: -1; MC4R ag barr: 11*; MC4R antagonist: 3; MC4R barr ag: 10*; MOR-DOR barr ag: 6

Results for CCCc1cc(=O)oc2c(C)c3occ(C)c3cc12 ?
hiPSC survival: -2; ABCB6 inh 2: 98; Tb MetRS inh: -2; Granule exo inh: 22; MC4R ag barr: 18*; MC4R antagonist: 4; MC4R barr ag: 1; MOR-DOR barr ag: 4

Results for COc1ccccc1NC(=O)Cn1ncc2c1-c1ccccc1OC2 ?
hiPSC survival: -1; ABCB6 inh 2: 98; Tb MetRS inh: 0; Granule exo inh: -6; MC4R ag barr: 0; MC4R antagonist: 6

Results for CCOC(=O)C1=C(Nc2ccc(Cl)cc2)OCC1=O ?
hiPSC survival: 0; ABCB6 inh 2: 99; Tb MetRS inh: -1; Granule exo inh: -6; MC4R ag barr: 2; MC4R antagonist: 2

Results for CCOCCCNC(=O)N1CCOCC1 ?
hiPSC survival: 0; ABCB6 inh 2: 96; Tb MetRS inh: 0; Granule exo inh: -2; MC4R ag barr: 0; MC4R antagonist: -2

Results for NNC(=O)c1ccc(OCC2CC(c3ccc(Cl)cc3)=NO2)cc1 (stereo unspecified) ?
hiPSC survival: -1; ABCB6 inh 2: 96; Tb MetRS inh: 0; Granule exo inh: -3; MC4R ag barr: 12*; MC4R antagonist: 10; MC4R barr ag: 0; MOR-DOR barr ag: 5

What do the screens show for `COc1cc(-c2cc(NC(C)=O)c3ncc(-c4ccccc4)n3c2)cc(OC)c1OC`?
hiPSC survival: -1; ABCB6 inh 2: 97; Tb MetRS inh: 0; Granule exo inh: 29; MC4R ag barr: 4; MC4R antagonist: 24

Results for O=C(C1=C[C@H](c2ccccc2)C[C@H](OCCCCO)O1)N1CCN(Cc2ccc3c(c2)OCO3)CC1 ?
hiPSC survival: 2; ABCB6 inh 2: 98; Tb MetRS inh: 0; Granule exo inh: -4; MC4R ag barr: -1; MC4R antagonist: -1

Results for Cc1ccccc1OCC(=O)N/N=C/c1cc2ccccc2nc1Cl ?
hiPSC survival: -3; ABCB6 inh 2: 98; Tb MetRS inh: 0; Granule exo inh: 0; MC4R ag barr: 3; MC4R antagonist: 1

What do the screens show for `Cc1ccccc1OCC(=O)Nc1sc2c(c1C#N)CCC2`?
hiPSC survival: 2; ABCB6 inh 2: 96; Tb MetRS inh: 0; Granule exo inh: -3; MC4R ag barr: 17*; MC4R antagonist: 17; MC4R barr ag: 2; MOR-DOR barr ag: 4

How did Cc1ccc(OCC(=O)N[C@@H](C)c2nnc3ccccn23)cc1C do in these assays?
hiPSC survival: 0; ABCB6 inh 2: 98; Tb MetRS inh: 0; Granule exo inh: -3; MC4R ag barr: -1; MC4R antagonist: 4
